# From PubChem BioAssay
# A selection: hits, their analogues and other compounds. The true share with any hit is near 3.6%.
# T cruzi repl: inhibitors of intracellular T. cruzi growth, primary screen, luminescence, NIH3T3 host cells | T. cruzi beta-gal in NIH3T3, 90 h | inhibition, % (concentration not given with the values) | 300,000 tested, 1.4% active;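 active = mean inhibition across valid replicates above about 55%, limit read from the data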;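 note: signal also drops with host cell toxicity which is not excluded here; 0% = plate median of DMSO wells and 100% = zero luminescence signal; higher percent means less beta-gal luminescence so fewer parasites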
#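 System: Mouse NIH/3T3 fibroblasts infected with β-gal-expressing T. cruzi Tulahuen C4 | Quantity: NIH/3T3 cells, 5,000 per well | Reagent: 5000 reporter trypomastigotes per well | Dosing: Compound pinned at 50 nL/well, DMSO | Schedule: 3 h host attachment, then at least 90 h co-culture | Detection: GalScreen luminescence, 60 min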
# PfHsp90 yeast 2: growth inhibition of PfHsp90-expressing yeast, primary screen, antimalarial PfHsp90 inhibitor project, S. cerevisiae, BacTiter-Glo luminescence, single point, set 2; BacTiter-Glo ATP, 48 h; yeast lacking PDR1 and PDR3 efflux regulators; inhibition, % at 9.4 µM; 310,000 tested, 0.32% active; AID 504621, 2011;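 active = every replicate shows inhibition above about 80%, whatever the replicate mean, limit read from the data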;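 note: 0% = DMSO neutral controls and 100% = 20 µM radicicol positive controls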
# Beta apoptosis: inhibitors of cytokine-induced beta cell apoptosis, primary screen, luminescence | 300,000 tested, 0.8% active | protection from apoptosis, % (concentration not given with the values) | INS-1E cytokine-induced death, ATP luminescence, 48 h; percent of positive-control rescue, neutral wells zero | AID 435005, 2010;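 active = Every replicate reaches about 75%, or at least half do and their mean reaches it too, limit read from the data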;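 note: 0% = cytokine-treated negative control wells and 100% = positive control rescue; higher means more ATP so stronger rescue from cytokine killing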
# HIF act: HIF pathway transcriptional activators, primary screen, cell-based, U2OS HRE-luciferase, luminescence; U2OS HRE-luciferase reporter; normalized: DMSO 0%, desferrioxamine 100%; activation, % at 7.5 µM (by protocol); 300,000 tested, 0.32% active;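 active = mean activation of at least 10% of the iron chelator positive control signal, with at least half of replicates also reaching 10%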
# CSC inhib: cancer stem cell viability inhibitors, primary screen, luminescence | cancer stem cell-like cells viability | inhibition, % at 7.5 µM | 300,000 tested, 1.1% active | AID 2717, 2010; in the data active = inhibition above about 75%; tested in HMLE shEcad cells
# SKKanGAS inh: S. pyogenes SKKanGAS growth inhibitors in kanamycin, primary screen, streptokinase expression inhibitor project, SKKanGAS strain, BacTiter-Glo luminescence | 6 h | 300,000 tested, 1.3% active | inhibition, % at 7.5 µM;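 active = mean replicate score, as percent of positive control median, at least 50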;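 note: strain carries kanamycin resistance gene driven by streptokinase promoter and grows in 40 µg/ml kanamycin; loss of luminescence reflects streptokinase promoter inhibition or plain growth inhibition; 0% = median of DMSO wells and 100% = positive control at its reference dose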
# The depositor's hits bear a star; x = not tested or not shown; + = active, no number.
SMILES,T cruzi repl,PfHsp90 yeast 2,Beta apoptosis,HIF act,CSC inhib,SKKanGAS inh
COc1ccccc1C1c2ccc3ccccc3c2Oc2ncn(CCCO)c(=N)c21 (stereo not drawn),40.8,-1.3,13.0,-6.5,17.2,2.6
CC(=O)Nc1ccc(NC(=O)CSc2nnc(N)n2-c2ccccc2)cc1,x,-6.2,x,x,x,x
N#Cc1c(N2CCOCC2)nc(N2CCCCC2)c2c1CCN(C1CCCCC1)C2,70.7*,x,5.2,-0.4,2.2,1.9
S=C1NC[C@H](CC2CCCCC2)N1CC1CCCCC1,31.5,16.1,22.6,0.5,28.3,61.4*
CCCN(CCC)S(=O)(=O)c1ccc(C(=O)OCCN2C(=O)c3cccc4c(N5CCOCC5)ccc(c34)C2=O)cc1,-8.1,-0.9,0.9,-0.2,-2.8,-0.8
COCCn1c(SCC(=O)NCCCN2CCCC2=O)nc2sc3c(c2c1=O)CCCC3,x,5.9,x,x,x,x
CC(Sc1nc(N)cc(=O)[nH]1)C(=O)Nc1sc2c(c1C#N)CCCC2 (stereo not drawn),-23.8,0.5,13.4,0.1,-11.1,3.0
CCCCCn1c(NC(=O)c2ccco2)c(S(=O)(=O)c2ccc(C)cc2)c2nc3ccccc3nc21,55.3*,14.9,-2.5,1.6,70.8,27.4
CCOc1nc2cnccc2n(CC(=O)Nc2c(C)cccc2CC)c1=O,-14.5,15.6,-4.8,-0.5,-2.1,16.3
CC(C)NC(=S)NN=C1c2ccccc2-c2ccccc21,6.1,-9.3,13.0,26.4*,0.8,-24.2
O=C(/C=C/c1cccc(Cl)c1)c1nc2ccccc2[nH]1,-10.3,65.0,-2.6,2.7,84.4*,17.5
Clc1nc2c(-c3ccccc3)nnn2c2ccccc12,64.3*,-12.7,-4.9,0.0,71.0,-2.5
COC(=O)c1c(C)oc2ccc(N(C(=O)c3ccncc3)S(=O)(=O)c3ccc(C)cc3C)cc12,-50.4,-42.0,99.8*,-0.7,-10.2,0.4
Cc1cccc(C)c1OCC(O)Cn1c2ccccc2c2ccccc21 (stereo not drawn),14.9,x,5.0,-0.7,45.6,88.0*
COc1ccc(Cl)cc1NC(=O)c1cccc([N+](=O)[O-])c1O,x,26.0,x,x,x,x
CCN1CCN(CCNC(=O)c2ccc(/C=C3/Sc4ccccc4N(Cc4ccccc4C)C3=O)cc2)CC1,33.1,19.4,x,0.3,x,7.9
Cc1ccc(S(=O)(=O)NCCNc2ccc(Br)c(C)c2)cc1,x,17.3,1.5,x,-6.4,x
CC(C)C(NC(=O)c1ccccc1F)C(=O)NCCc1ccccn1 (stereo not drawn),0.2,11.2,-0.2,0.2,-2.3,-0.1
CCOC(=O)C1=C(COC(=O)CNS(=O)(=O)c2c(F)cc(F)cc2Br)NC(=O)NC1C (stereo not drawn),x,29.7,x,x,x,x
Cc1cc(N/N=C\c2ccccc2)nc(-c2ccccc2O)n1,51.6,9.6,19.4,1.3,53.2,25.3
CCOc1ccc(N(CC(=O)NCCc2ccccc2)S(=O)(=O)c2ccccc2)cc1,9.8,0.3,2.3,0.6,-7.8,-1.1
CC(=O)N(Cc1cccnc1)c1cccc(-c2nc3ccccc3s2)c1,59.4*,6.9,-1.5,0.0,26.2,-1.8
N#Cc1cc2ccccc2nc1SCC(=O)Nc1ccc(S(=O)(=O)N2CCCC2)cc1,56.3*,x,27.0,-0.5,29.1,4.5
COc1ccc(C(=O)c2ccc3oc(-c4ccc(OC)cc4)c(-c4ccc(O)cc4)c3c2)cc1,x,-8.5,22.3,x,104.3*,x
CC(=O)O/N=C/c1c(N2CCOCC2)n(C)c2ccccc12,61.0*,x,1.0,0.3,-14.7,3.8
SMILES,T cruzi repl,PfHsp90 yeast 2,Beta apoptosis,HIF act,CSC inhib,SKKanGAS inh
CCCCCCCCCCCCCCCCn1cc[n+](CC(C)=O)c1,x,104.8*,x,x,x,x
Cc1cc(C)nc(-n2ncc3c2CC(c2ccccc2)CC3=O)n1 (stereo not drawn),6.5,-13.3,1.1,0.0,4.2,8.4
CCCN1CCN(CCCNC(=S)Nc2ccc3nc(N4CCN(CC)CC4)cc(C)c3c2)CC1,-15.1,-30.2,-3.9,-23.9,44.5,2.4
COc1ccc(OCC(=O)Nc2ccccc2N2CCCCC2)cc1,25.9,-26.4,8.8,2.0,60.7,6.5
CCN(CC)c1ccc(-c2nn3c(-c4cccnc4)nnc3s2)cc1,-0.3,8.6,x,1.8,x,67.6*
CC1=C(c2ccccc2)C(O)(c2ccccc2)C(C)C1=O (stereo not drawn),x,17.5,x,x,x,x
CC[N+](C)(C)CCN(Cc1ccc(Cl)cc1)c1ccccn1,1.6,x,-2.5,0.3,9.4,-4.0
O=c1cc(-c2ccccc2)[nH]n1-c1nc2ccccc2[nH]1,-17.0,-2.3,33.5,0.0,112.1*,14.2
O=C(Nc1ccc(Cl)c(Cl)c1)O/N=C/c1ccncc1,-1.6,2.8,17.2,-0.1,75.3*,56.2*
Cc1ccc(S(=O)(=O)NN2C(=O)/C(=C/c3cccn3C)SC2=S)cc1,x,x,-1.2,x,-4.1,x
Clc1ccc2c(N/N=C/c3ccc(Br)cc3)ccnc2c1,47.0,11.8,53.6,-0.5,97.8*,112.6*
COCCCNC(=S)N/N=C/c1cccc(OC)c1O,x,x,87.9*,x,1.9,0.7
COc1ccc(F)cc1C(=O)C1CCCN(Cc2ccc3c(c2)OCCO3)C1 (stereo not drawn),41.0,-8.0,-7.5,0.1,10.7,5.4
Cc1nn(-c2ccccc2)nc1C(=O)c1c(C)[nH]n(-c2ccccc2)c1=O,-29.3,10.9,-3.7,-0.3,37.2,61.4*
Clc1ccc(-c2nnc(-c3ccccc3)c(-c3ccccc3)n2)cc1,24.2,-10.3,2.8,-0.6,85.2*,25.5
C/C(=N\NC(=O)COc1ccccc1-c1ccccc1)c1ccccn1,71.1*,x,80.6*,6.8,44.7,83.3*
C=C(NC(=O)C(=C)NC(=O)c1csc(C2=NC3c4csc(n4)C4NC(=O)c5csc(n5)C([C@@](C)(O)C(C)O)NC(=O)C5CSC(=N5)/C(=C\C)NC(=O)C(C(C)O)NC(=O)c5csc(n5)[C@]3(CC2)NC(=O)C(C)NC(=O)C(=C)NC(=O)C(C)NC(=O)C(C(C)CC)NC2C=Cc3c(C(C)O)cc(nc3C2O)C(=O)OC4C)n1)C(N)=O (stereo partly drawn),x,x,-8.8,x,80.5*,x
Cc1cc(C)c2c(C(C)(C)C)nn(-c3ccccc3)c2n1,-18.0,-5.6,-7.9,0.0,4.9,60.0*
CCOc1ccc(NC(=O)COc2ccccc2C(=O)NCc2ccccc2)cc1,x,-11.5,11.0,x,11.4,x
CC1=CC(C)(C)Nc2ccc(OC(=O)CN3C(=O)CCC3=O)cc21,55.9*,33.4,x,-1.8,x,2.8
